Series [1] in a line: Half life in Sprague-Dawley rat at 1 mg/kg, iv. The series is classed as ADME, organism-based. The arrangement: dose 1 mg/kg, route intravenous. The conditions noted are these: in vivo. In a few lines: (§1)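 SD rats given a single 1 mg/kg iv dose in 5% DMA + 5% Tween-80. Plasma concentration–time data were analysed by a noncompartmental approach.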
The subject of series [2] is Rattus norvegicus. Kind of series: Mean residence time (0 to t) in Sprague-Dawley rat at 1 mg/kg, iv. It is filed as ADME, organism-based. The arrangement: dose 1 mg/kg, route intravenous. The conditions noted are these: in vivo. In a few lines: as §1
Series [3] is described as follows: Cmax in Sprague-Dawley rat at 1 mg/kg, iv. The series is classed as ADME, organism-based. The arrangement: dose 1 mg/kg, route intravenous. The conditions noted are these: in vivo. Summed up:
as §1

Series [4] can be described thus: Ratio of GDC-0449 IC50 to compound IC50 for hedgehog signaling pathway in mouse NIH/3T3 cells by Gli1-luciferase reporter gene assay. It is filed as cell-based.
The nature of series [5]: Clearance in Sprague-Dawley rat at 5 mg/kg, po. It is filed as ADME, organism-based. Also on record: dose 5 mg/kg, route oral. The conditions noted are these: in vivo. In a few lines:
(§2)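 SD rats dosed orally at 5 mg/kg in 0.5% HPMC + 0.3% Tween-80 (pH 2.8). Blood samples (n = 3) were centrifuged at 4000 rpm for 5 min at 4 °C. Plasma concentration–time data were analysed noncompartmentally.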

A short description of series [6]: Cmax in Sprague-Dawley rat at 5 mg/kg, po. The arrangement: dose 5 mg/kg, route oral. The conditions noted are these: in vivo. The series is classed as ADME, organism-based. Summed up:
as §2

Series [7] is described as follows: AUC in Sprague-Dawley rat at 1 mg/kg, iv. The series is classed as ADME, organism-based. The arrangement: dose 1 mg/kg, route intravenous. The conditions noted are these: plasma. In a few lines:
as §1

The nature of series [8]: AUC in Sprague-Dawley rat at 5 mg/kg, po. The arrangement: dose 5 mg/kg, route oral. It is filed as ADME, organism-based. The conditions noted are these: plasma. In a few lines: as §2
Series [9] is described as follows: Oral bioavailability in Sprague-Dawley rat at 5 mg/kg. The conditions noted are these: in vivo. The series is classed as ADME, organism-based. In a few lines: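 Oral dosing of SD rats at 5 mg/kg in 0.5% HPMC + 0.3% Tween-80 (pH 2.8), with blood samples n = 3, alongside iv dosing at 1 mg/kg in 5% DMA + 5% Tween-80. Plasma concentration–time data were analysed noncompartmentally.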

In series [10] the test system is Rattus norvegicus. Kind of series: Volume of distribution at steady state in Sprague-Dawley rat at 5 mg/kg, po. Also on record: dose 5 mg/kg, route oral. It is filed as ADME, organism-based. The conditions noted are these: in vivo. Summed up: as §2
Series [11] relates to Rattus norvegicus. Kind of series: Volume of distribution at steady state in Sprague-Dawley rat at 1 mg/kg, iv. The series is classed as ADME, organism-based. Also on record: dose 1 mg/kg, route intravenous. The conditions noted are these: in vivo. In a few lines:
as §1

Series [12] is described as follows: Mean residence time (0 to t) in Sprague-Dawley rat at 5 mg/kg, po. The conditions noted are these: in vivo. Also on record: dose 5 mg/kg, route oral. It is filed as ADME, organism-based. Summed up:
as §2

Series [13] is described as follows: Inhibition of hedgehog signaling pathway in mouse NIH/3T3 cells by Gli1-luciferase reporter gene assay. It is filed as cell-based. The conditions noted are these: NIH3T3. In general terms: A reporter such as luciferase makes a cellular process visible.
Series [14] is described as follows: Half life in Sprague-Dawley rat at 5 mg/kg, po. The series is classed as ADME, organism-based. Also on record: dose 5 mg/kg, route oral. The conditions noted are these: in vivo. Summed up:
as §2

The term half-life denotes how long it takes for the measured level to halve. Low values mean rapid decline, high ones slow decline. The term MRT denotes a mean duration of stay, worked out from the concentration-time curve. Broadly, the Cmax is the peak of the concentration-time curve. By CL/F is commonly meant the apparent clearance, not corrected for the fraction that reaches the circulation. The term AUC denotes concentration integrated over time. High values mean more exposure, low ones less exposure. The term bioavailability denotes the share of a dose that reaches the circulation, judged against a reference dose that is usually intravenous. The low end stands for little systemic uptake, the high end for much systemic uptake. As usually defined, the MRT last is a mean duration of stay, worked out from the concentration-time curve. As a reminder, the IC50 is the point on the concentration scale where inhibition reaches its midpoint. Low values mean greater potency in that assay, high ones weaker potency in that assay.

With `Cc1ccc(CN2CCOCC2)cc1NC(=O)c1ccc(Nc2ncc(C)c(-c3ccc(OC(F)(F)F)cc3)n2)cc1`, the half-life in [1] was 432 min; in [14] it was 348 min. Besides, in series [2], the mean residence time MRT is 4.1 h. Moreover, the maximum concentration (Cmax) in [3] is 1200 ng/mL; in series [6], 280 ng/mL. Besides, the Ratio IC50 in series [4] came out at 7. In addition, the apparent clearance CL/F in series [5] amounted to 32.8 mL/min/kg. The AUC worked out at 1300 ng·h/mL in series [7] and 2400 ng·h/mL in series [8]. This compound also registered a bioavailability in [9] of 46.3%. Moreover, the figures for the Vdss in [10] and in [11] were 16.3 L/kg and 7.4 L/kg, respectively. Moreover, the MRT last in series [12] came out at 6.6 h. Also, the midpoint of inhibition in [13], the IC50, lay at 0.53 nM.

The record behind these values is ChEMBL document CHEMBL3112531, “Synthesis and evaluation of 4-(2-pyrimidinylamino) benzamides inhibitors of hedgehog signaling pathway” (Bioorg Med Chem Lett, 2014).
